Data as given in ChEMBL document CHEMBL3425433, “Discovery of bicyclic pyrazoles as class III histone deacetylase SIRT1 and SIRT2 inhibitors” (Bioorg Med Chem Lett, 2015).
Activity calls are given as the source filed them. No cut-off for these calls is given here.

How the values were obtained:
Plasma = test: Metabolic stability in mouse plasma; assay type: ADME, cell-free
[1] = Oral bioavailability in rat; assay type: ADME, organism-based; details: in vivo
[2] = Half life in rat; assay type: ADME, organism-based; details: in vivo
[3] = target: T1, NAD-dependent protein deacetylase sirtuin-2 (Homo sapiens, UniProt Q8IXJ6); test: Inhibition of His-tagged human recombinant SIRT2 expressed in Escherichia coli using Cbz-Lys(Ac)-AMC as substrate by fluorescence assay
T1 sequence (Q8IXJ6 whole entry): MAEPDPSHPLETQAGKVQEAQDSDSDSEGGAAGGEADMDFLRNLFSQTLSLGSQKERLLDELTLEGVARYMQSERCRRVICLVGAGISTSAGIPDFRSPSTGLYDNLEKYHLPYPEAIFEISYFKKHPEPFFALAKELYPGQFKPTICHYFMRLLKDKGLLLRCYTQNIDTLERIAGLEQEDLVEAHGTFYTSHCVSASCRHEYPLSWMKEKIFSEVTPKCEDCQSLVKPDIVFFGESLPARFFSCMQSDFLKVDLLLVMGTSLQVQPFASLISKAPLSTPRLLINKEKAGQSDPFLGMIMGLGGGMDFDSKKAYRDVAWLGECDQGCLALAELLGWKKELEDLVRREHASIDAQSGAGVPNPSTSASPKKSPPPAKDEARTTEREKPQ

[4] = target: T2, Histone deacetylase 8 (Homo sapiens) (UniProt Q9BY41); test: Inhibition of HDAC8 (unknown origin)
T2 sequence (whole entry): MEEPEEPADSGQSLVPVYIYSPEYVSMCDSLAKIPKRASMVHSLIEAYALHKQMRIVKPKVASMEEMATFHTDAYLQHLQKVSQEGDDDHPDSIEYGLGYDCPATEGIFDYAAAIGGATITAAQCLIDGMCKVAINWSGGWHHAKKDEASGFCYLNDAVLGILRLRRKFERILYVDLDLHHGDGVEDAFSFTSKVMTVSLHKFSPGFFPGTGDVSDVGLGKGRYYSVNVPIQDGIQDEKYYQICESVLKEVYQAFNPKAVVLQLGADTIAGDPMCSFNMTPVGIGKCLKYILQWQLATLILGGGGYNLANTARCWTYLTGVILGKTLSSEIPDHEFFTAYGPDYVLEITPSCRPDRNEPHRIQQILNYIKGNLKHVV

[5] = target: T3, NAD-dependent protein deacetylase sirtuin-1 (Homo sapiens, UniProt Q96EB6); test: Inhibition of His-tagged human recombinant SIRT1 expressed in Escherichia coli using Cbz-Lys(Ac)-AMC as substrate by fluorescence assay
T3 sequence (Q96EB6 whole entry): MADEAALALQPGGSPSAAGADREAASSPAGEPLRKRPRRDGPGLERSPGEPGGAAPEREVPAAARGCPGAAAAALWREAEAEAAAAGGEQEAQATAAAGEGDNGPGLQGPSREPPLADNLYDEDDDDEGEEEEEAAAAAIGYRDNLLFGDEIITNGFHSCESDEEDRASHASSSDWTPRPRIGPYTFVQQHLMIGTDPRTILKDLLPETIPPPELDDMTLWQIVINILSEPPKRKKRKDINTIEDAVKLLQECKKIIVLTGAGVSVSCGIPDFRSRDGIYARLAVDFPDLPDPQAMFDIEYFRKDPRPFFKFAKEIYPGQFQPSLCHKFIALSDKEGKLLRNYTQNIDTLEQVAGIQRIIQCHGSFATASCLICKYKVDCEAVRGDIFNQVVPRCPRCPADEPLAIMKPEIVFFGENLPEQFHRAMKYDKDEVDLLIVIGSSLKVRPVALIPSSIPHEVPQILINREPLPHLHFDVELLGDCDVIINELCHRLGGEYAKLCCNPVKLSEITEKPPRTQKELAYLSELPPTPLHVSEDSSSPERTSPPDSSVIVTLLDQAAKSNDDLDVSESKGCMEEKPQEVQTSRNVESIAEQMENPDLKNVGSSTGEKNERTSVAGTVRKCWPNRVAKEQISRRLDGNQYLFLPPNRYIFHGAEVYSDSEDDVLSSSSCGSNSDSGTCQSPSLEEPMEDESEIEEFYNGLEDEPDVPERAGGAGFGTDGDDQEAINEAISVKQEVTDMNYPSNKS

[6] = target: T4, NAD-dependent protein deacetylase sirtuin-1 (Homo sapiens) (UniProt Q96EB6); test: Inhibition of SIRT1-mediated endogenous p53 deacetylase activity in human Namalwa cells assessed as concentration required to […] to twice the basal level after 3 hrs by ELISA; assay type: cell-based
T4 sequence (whole entry): T3 sequence (Q96EB6 whole entry)
Summary of the method: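 Namalwa cells, 50,000/well, were exposed 3 h at 37 °C, 5% CO2, to 0.005–50 µM final (0.95% DMSO). Lysates were ELISA-captured on anti-p53 (DO-1), probed overnight with anti-acetyl-Lys382-p53, then HRP conjugate and Amplex Red (15 min; ex 550/em 610 nm). IC2xB is the concentration doubling basal (lowest) fluorescence. Means of three experiments.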

[7] = Clearance in rat; assay type: ADME, organism-based; details: in vivo
[8] = target: T5, Histone deacetylase 7 (Homo sapiens) (UniProt Q8WUI4); test: Inhibition of HDAC7 (unknown origin)
T5 sequence (whole entry): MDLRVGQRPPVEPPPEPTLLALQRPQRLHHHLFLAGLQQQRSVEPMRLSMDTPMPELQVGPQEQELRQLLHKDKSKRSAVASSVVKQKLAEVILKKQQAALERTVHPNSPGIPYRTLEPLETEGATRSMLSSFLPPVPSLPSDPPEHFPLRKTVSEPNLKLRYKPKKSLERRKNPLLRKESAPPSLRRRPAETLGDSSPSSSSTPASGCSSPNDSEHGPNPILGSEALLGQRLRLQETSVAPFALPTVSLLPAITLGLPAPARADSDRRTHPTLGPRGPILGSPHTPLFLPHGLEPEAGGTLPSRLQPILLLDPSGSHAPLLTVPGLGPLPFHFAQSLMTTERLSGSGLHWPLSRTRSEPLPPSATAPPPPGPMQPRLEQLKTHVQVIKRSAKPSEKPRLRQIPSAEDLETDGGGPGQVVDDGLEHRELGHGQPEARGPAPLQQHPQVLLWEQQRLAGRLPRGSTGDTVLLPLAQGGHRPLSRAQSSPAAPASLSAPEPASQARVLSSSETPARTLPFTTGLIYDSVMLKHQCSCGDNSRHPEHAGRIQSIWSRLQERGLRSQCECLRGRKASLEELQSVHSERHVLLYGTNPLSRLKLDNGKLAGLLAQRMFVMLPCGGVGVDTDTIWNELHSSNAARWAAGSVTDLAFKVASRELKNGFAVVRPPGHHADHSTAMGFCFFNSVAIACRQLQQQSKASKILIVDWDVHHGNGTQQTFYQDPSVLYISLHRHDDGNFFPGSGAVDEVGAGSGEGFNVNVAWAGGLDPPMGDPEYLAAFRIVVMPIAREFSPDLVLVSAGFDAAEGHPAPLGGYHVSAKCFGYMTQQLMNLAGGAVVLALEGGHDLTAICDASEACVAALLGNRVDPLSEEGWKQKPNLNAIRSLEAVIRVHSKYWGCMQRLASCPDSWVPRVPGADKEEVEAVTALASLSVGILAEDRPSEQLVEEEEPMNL

Stability (Plasma): Stable
bioavailability [1]: 23%
half-life [2]: 5.1 h
IC50 [3]: 1700 nM
inhibition [4]: inactive
IC50 [5]: 800 nM
INH [6]: 1.2 µM
clearance [7]: 5 mL/min/kg
inhibition [8]: inactive
SMILES: CC1(C)Cc2c(-c3ccc(Cl)cc3)n[nH]c2C(C(N)=O)C1 (racemic)
